From ChEMBL document CHEMBL4190396, “Discovery of Novel Small-Molecule Inhibitors of NF-κB Signaling with Antiinflammatory and Anticancer Properties” (J Med Chem, 2018)
Calls of active or inactive are those of the source. The calls are words filed in the database; no cut-off is given here.

What was measured:
[1] = target: Toll-like receptor 3 (Homo sapiens) (UniProt O15455); assay: Antagonist activity at human TLR3 expressed in HEK293 cells assessed as decrease in poly I:C-induced NF-kappaB activation-mediated SEAP production at 10^-9 to 10^-5 M after 24 hrs by Quanti-blue-based assay; format: cell-based
How it was run: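 HEK293 cells stably carrying a human TLR plus an NF-κB-driven SEAP reporter, seeded 5×10^4/well for 24 h at 37 °C, then stimulated: Pam3CSK4 100 µg/mL (TLR1/2), Pam2CSK4 100 µg/mL, poly I:C 5 µg/mL (TLR3), LPS 20 ng/mL (TLR4), flagellin 100 ng/mL (TLR5), R848 1 µg/mL (TLR7, TLR8), CpG-ODN2006 1 µg/mL (TLR9). After 24 h with compound, supernatant mixed with QUANTI-Blue, 1 h 37 °C, OD 620 nm.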

HeLa [2] = assay: Cell cycle arrest in human HeLa cells assessed as accumulation at S phase at 10 uM after 24 hrs by propidium iodide staining based flow cytometry (reference value: 34.9%); format: functional
How it was run: (§1)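 HeLa cells, 3×10^5/well, attached overnight, switched to serum-free medium for synchronisation, then DMSO or 5, 10, 20 µM for 24 h; cells fixed, PI-stained, G0/G1, S and G2/M fractions by flow cytometry; n = 3, mean ± SD.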

[3] = target: Tumor necrosis factor receptor superfamily member 1A (Homo sapiens, UniProt P19438); assay: Inhibition of TNFR in TLR null HEK-blue cells assessed as decrease in TNFalpha-stimulated NF-kappaB activation-mediated SEAP production after 24 hrs by Quanti-blue-based assay; format: cell-based
[4] = target: T1, Toll-like receptor 7 (Homo sapiens) (UniProt Q9NYK1); assay: Inhibition of human TLR7 expressed in HEK293 cells assessed as decrease in R848-induced NF-kappaB activation-mediated SEAP production at 5 uM after 24 hrs by Quanti-blue-based assay relative to control; format: cell-based
T1 sequence (whole entry): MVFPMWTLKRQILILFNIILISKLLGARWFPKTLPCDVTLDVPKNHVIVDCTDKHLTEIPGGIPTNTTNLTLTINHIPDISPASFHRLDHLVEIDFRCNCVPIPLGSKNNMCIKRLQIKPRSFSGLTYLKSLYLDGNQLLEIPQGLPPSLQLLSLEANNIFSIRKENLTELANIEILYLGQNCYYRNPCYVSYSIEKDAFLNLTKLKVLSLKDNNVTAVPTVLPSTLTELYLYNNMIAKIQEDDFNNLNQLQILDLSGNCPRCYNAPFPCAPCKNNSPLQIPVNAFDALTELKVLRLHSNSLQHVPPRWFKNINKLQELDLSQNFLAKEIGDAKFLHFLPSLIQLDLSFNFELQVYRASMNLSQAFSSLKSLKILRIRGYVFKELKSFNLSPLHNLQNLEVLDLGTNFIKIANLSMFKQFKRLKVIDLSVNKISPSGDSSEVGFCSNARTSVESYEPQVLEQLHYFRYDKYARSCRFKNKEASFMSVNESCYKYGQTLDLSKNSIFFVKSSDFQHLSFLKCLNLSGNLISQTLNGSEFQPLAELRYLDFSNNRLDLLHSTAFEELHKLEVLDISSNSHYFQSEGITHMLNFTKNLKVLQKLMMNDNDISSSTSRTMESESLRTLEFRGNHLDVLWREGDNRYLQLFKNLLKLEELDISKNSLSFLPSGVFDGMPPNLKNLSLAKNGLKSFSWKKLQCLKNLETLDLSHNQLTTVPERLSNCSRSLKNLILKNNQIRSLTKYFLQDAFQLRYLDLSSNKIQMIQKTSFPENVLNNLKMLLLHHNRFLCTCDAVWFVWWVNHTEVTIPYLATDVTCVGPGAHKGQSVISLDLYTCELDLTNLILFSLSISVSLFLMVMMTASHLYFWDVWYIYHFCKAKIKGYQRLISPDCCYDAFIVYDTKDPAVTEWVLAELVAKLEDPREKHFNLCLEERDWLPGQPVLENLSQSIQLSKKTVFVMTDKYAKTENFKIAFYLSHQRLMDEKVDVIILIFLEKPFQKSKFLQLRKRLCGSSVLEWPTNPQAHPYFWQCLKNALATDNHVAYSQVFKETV

HeLa [5] = assay: Cell cycle arrest in human HeLa cells assessed as accumulation at S phase at 5 uM after 24 hrs by propidium iodide staining based flow cytometry (reference value: 34.9%); format: functional; how it was run: as §1
HeLa [6] = assay: Cell cycle arrest in human HeLa cells assessed as accumulation at G2/M phase at 5 uM after 24 hrs by propidium iodide staining based flow cytometry (reference value: 15.7%); format: functional; how it was run: as §1
HeLa [7] = assay: Cell cycle arrest in human HeLa cells assessed as accumulation at G2/M phase at 20 uM after 24 hrs by propidium iodide staining based flow cytometry (reference value: 15.7%); format: functional; how it was run: as §1
Protein kinase C (PKC) = assay: (§2) Inhibition of PKC in TLR null HEK-blue cells assessed as inhibition of PMA-induced NF-kappaB activation-mediated SEAP production after 24 hrs by Quanti-blue-based assay; format: cell-based, Homo sapiens
[8] = target: Protein kinase C (PKC) (Homo sapiens) (UniProt O94806+P41743+P17252+P05129+Q05655+P05771+Q05513+Q02156+P24723+Q15139+Q04759); assay: as §2; format: cell-based
RAW264.7 = assay: Antiinflammatory activity in mouse RAW264.7 cells assessed as decrease in LPS-induced NO production after 18 hrs by DAN assay; format: functional, cell-based
How it was run: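 RAW 264.7 cells at 2×10^5 cells/mL, 24 h, medium refreshed, then LPS 100 ng/mL with or without graded compound for 18 h; nitrite in medium reacted with 2,3-diaminonaphthalene (0.05 mg/mL in 0.62 M HCl), 15 min in dark, as NO readout. n = 3, mean ± SD.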

[9] = target: Inhibitor of nuclear factor kappa-B kinase subunit alpha/beta (Mus musculus) (UniProt Q60680+O88351); assay: Inhibition of IKK-alphabeta in mouse RAW264.7 cells assessed as reduction in LPS-induced IKK-alphabeta phosphorylation at 1 to 10 uM preincubated for 1 hr followed by LPS stimulation for 15 to 30 mins by Western blot method; format: cell-based
How it was run: (§3)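 RAW 264.7 cells, 3×10^6 per dish overnight, pretreated 1 h with 1, 5 or 10 µM, then LPS 100 ng/mL for 15 or 30 min; nuclear/cytoplasmic lysates (20–30 µg) run on 10% SDS-PAGE, immunoblotted for phospho/total proteins, GAPDH loading control, ECL, densitometry; three independent experiments.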

HeLa [10] = assay: Growth inhibition of human HeLa cells after 48 hrs by WST1 assay; format: functional
[11] = target: Proto-oncogene tyrosine-protein kinase Src (Mus musculus) (UniProt P05480); assay: Inhibition of LPS-induced SRC phosphorylation in mouse RAW264.7 cells preincubated for 1 hr followed by LPS stimulation for 30 mins by Western blot method; format: cell-based; how it was run: as §3
[12] = target: Tyrosine-protein kinase SYK (Mus musculus) (UniProt P48025); assay: Inhibition of LPS-induced SYK phosphorylation in mouse RAW264.7 cells preincubated for 1 hr followed by LPS stimulation for 30 mins by Western blot method; format: cell-based; how it was run: as §3
Chain of Tyrosine-protein kinase SYK (Mus musculus) (P48025 whole entry, looked up): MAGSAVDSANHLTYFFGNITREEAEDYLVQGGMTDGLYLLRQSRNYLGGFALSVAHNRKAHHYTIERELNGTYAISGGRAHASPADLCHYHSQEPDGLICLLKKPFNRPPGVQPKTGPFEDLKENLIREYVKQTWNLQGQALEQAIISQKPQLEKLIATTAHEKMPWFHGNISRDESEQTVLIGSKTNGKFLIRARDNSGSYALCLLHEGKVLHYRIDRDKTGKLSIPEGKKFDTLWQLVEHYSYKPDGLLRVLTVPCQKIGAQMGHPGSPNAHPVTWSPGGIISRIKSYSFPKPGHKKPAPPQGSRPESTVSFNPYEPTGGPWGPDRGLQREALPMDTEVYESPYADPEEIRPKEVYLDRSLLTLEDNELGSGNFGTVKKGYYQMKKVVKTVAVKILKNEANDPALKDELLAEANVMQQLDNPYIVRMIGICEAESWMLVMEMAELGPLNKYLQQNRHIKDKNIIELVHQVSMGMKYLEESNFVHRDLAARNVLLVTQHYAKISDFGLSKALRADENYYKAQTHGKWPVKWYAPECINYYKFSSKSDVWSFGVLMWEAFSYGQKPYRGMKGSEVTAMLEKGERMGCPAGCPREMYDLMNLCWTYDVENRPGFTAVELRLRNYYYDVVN

Chain of Toll-like receptor 3 (Homo sapiens) (O15455 whole entry): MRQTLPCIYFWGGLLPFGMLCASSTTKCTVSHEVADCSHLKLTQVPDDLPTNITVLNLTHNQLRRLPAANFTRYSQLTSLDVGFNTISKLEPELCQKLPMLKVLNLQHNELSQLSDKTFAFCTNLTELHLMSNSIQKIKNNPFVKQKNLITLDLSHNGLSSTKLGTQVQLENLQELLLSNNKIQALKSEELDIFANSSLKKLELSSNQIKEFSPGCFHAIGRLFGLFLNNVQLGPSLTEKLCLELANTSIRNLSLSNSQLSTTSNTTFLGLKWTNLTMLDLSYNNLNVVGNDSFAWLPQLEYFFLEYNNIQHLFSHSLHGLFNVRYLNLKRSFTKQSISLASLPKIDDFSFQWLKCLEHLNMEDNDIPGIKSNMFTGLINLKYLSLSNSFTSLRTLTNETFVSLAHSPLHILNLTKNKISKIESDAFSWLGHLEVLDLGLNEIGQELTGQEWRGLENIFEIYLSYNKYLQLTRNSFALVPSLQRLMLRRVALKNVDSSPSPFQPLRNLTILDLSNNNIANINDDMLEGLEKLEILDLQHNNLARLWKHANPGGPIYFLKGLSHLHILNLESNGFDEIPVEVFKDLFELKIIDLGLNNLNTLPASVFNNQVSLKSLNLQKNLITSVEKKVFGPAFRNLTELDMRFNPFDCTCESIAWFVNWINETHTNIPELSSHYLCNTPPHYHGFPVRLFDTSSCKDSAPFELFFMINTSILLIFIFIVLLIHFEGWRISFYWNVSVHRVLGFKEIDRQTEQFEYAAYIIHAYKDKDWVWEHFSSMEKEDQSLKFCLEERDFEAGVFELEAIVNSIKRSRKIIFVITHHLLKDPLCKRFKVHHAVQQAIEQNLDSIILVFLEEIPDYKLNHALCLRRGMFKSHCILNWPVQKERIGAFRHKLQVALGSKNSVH
Chain of Proto-oncogene tyrosine-protein kinase Src (Mus musculus) (P05480 2-535 limits assumed): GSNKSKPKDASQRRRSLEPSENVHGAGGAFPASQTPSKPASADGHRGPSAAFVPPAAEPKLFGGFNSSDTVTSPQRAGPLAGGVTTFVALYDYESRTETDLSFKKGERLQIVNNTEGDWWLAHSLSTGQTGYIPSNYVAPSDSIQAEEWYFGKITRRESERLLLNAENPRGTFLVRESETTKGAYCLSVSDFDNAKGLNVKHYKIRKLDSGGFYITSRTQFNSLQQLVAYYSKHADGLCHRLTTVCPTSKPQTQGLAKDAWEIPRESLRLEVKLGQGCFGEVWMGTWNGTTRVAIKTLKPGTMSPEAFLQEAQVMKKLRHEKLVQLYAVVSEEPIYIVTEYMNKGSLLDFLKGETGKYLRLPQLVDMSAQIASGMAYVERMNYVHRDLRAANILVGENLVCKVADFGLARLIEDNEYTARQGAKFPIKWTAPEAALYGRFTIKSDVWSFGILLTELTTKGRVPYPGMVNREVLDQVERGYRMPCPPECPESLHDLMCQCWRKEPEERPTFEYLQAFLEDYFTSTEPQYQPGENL
Chain of Tumor necrosis factor receptor superfamily member 1A (P19438 whole entry): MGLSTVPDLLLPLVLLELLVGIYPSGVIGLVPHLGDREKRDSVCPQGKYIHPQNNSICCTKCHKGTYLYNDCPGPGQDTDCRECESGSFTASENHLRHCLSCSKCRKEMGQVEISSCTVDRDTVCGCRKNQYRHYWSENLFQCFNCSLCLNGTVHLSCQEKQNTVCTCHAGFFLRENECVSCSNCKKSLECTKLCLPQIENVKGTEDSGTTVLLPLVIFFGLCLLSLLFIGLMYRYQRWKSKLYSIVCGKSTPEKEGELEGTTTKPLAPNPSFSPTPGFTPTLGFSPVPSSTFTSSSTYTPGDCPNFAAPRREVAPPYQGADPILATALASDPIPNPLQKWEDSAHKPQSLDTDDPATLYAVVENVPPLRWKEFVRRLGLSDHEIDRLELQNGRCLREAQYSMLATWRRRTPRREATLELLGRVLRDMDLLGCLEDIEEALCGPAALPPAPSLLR

inhibition [1]: Active | inhibition [4]: 99.6% | IC50 (Protein kinase C (PKC)): 370 nM | inhibition [8]: Dose-dependent effect | inhibition [9]: Active | GI50 (HeLa [10]): 1350 nM | inhibition [11]: Dose-dependent effect | inhibition [12]: Dose-dependent effect
Structure (SMILES): O=C(NNC(=O)c1csc(-c2ccc(Cl)cc2Cl)n1)c1ccccn1
Activity (HeLa [2]): 41.7% | IC50 [3]: 770 nM | Activity (HeLa [5]): 48.4% | Activity (HeLa [6]): 13.8% | Activity (HeLa [7]): 3.9% | Activity (RAW264.7): Active
